Legend:
Cavia porcellus = species on record: Cavia porcellus; assay: Concentration producing 50% of the maximal increase in the force of contraction in isolated guinea pig left atrium; assay type: functional; settings: Cardiac atrium
In short: (§1)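 Isolated guinea pig atria in solution bubbled with 95% O2/5% CO2, field-stimulated by platinum electrodes at 1 Hz (1 ms square pulses, twice threshold voltage). After 60 min equilibration, cumulative concentrations added, each held until maximal response or arrhythmia.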

[1] = Percent increase in force of contraction in vitro determined using electrically driven guinea pig left atrium.; assay type: functional; settings: Cavia porcellus, Cardiac atrium; in short: as §1
[2] = target: Sodium/potassium-transporting ATPase; assay: In vitro inhibitory concentration against dog kidney Na+/K+ ATPase; assay type: protein-complex assay, Canis lupus familiaris
In short: (§2)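 Na+,K+-ATPase isolated and purified from dog kidney. Inhibition measured as percent hydrolysis of 32P-ATP with versus without compound. […] Single-concentration entries report percent inhibition at the stated concentration. Compounds tested within 1–4 h of dissolution.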

[3] = In vitro maximum inotropic effect on contractile force of an electrically driven guinea pig left atrium.; assay type: functional, Cavia porcellus, Cardiac atrium; in short: as §1
[4] = Compound at 100 uM was tested in vitro for the inhibition of dog kidney Na+/K+ ATPase; settings: Canis lupus familiaris, target entry is the homologue from another species; in short: as §2
[5] = target: Sodium/potassium-transporting ATPase subunit alpha-1 (Canis lupus familiaris, UniProt P50997); assay: In vitro inhibitory concentration against dog kidney Na+,K+-ATPase
In short: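 Na+,K+-ATPase isolated and purified from dog kidney. Inhibition measured as percent hydrolysis of 32P-ATP with versus without compound. Single-concentration entries report percent inhibition at the stated concentration. Compounds tested within 1–4 h of dissolution.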

| Compound | EC50 (Cavia porcellus) [µM] | Emax [1] [%] | IC50 [2] [µM] | Concentration giving maximal inotropic effect [3] [µM] | inhibition [4] [%] | IC50 [5] [µM] |
| --- | --- | --- | --- | --- | --- | --- |
| C[C@]12CC[C@H](O)C[C@H]1CC[C@@H]1[C@@H]2CC[C@]2(C)[C@@H](/C=C/C=N/OCCO)CC[C@]12O | 39 | 179 | 6.3 | 300 | – | – |
| CC(/C=N/OCCN(C)C)=C\[C@H]1CC[C@]2(O)[C@@H]3CC[C@@H]4C[C@@H](O)CC[C@]4(C)[C@H]3CC[C@]12C.O=C(O)/C=C/C(=O)O | 0.07 | 146 | 0.06 | 0.3 | – | – |
| C[C@]12CC[C@H](O)C[C@H]1CC[C@@H]1[C@@H]2CC[C@]2(C)[C@@H](/C=C/C=C/CCN)CC[C@]12O | 0.38 | 98 | 0.08 | – | – | – |
| CN(C)CCCO/N=C/C=C1\CC[C@]2(O)[C@@H]3CC[C@@H]4C[C@@H](O)CC[C@]4(C)[C@H]3CC[C@]12C | – | – | 160 | – | – | – |
| C[C@]12CC[C@H](O)C[C@H]1CC[C@@H]1[C@@H]2CC[C@]2(C)/C(=C/C=N\OCCN)CC[C@]12O | 18 | 136 | 2 | 100 | – | – |
| CCCO/N=C/C(C)=C/[C@H]1CC[C@]2(O)[C@@H]3CC[C@@H]4C[C@@H](O)CC[C@]4(C)[C@H]3CC[C@]12C | – | – | > 10 | – | 40 | – |
| CN(C)CCO/N=C/C[C@H]1CC[C@]2(O)[C@@H]3CC[C@@H]4C[C@@H](O)CC[C@]4(C)[C@H]3CC[C@]12C | 1.8 | 73 | 0.63 | – | – | – |
| C[C@]12CC[C@H](O)C[C@H]1CC[C@@H]1[C@@H]2CC[C@]2(C)[C@@H](/C=C/C=C/CCCN)CC[C@]12O | 0.035 | 73 | – | 0.1 | – | 0.32 |
| C/C(C=O)=C\[C@H]1CC[C@]2(O)[C@@H]3CC[C@@H]4C[C@@H](O)CC[C@]4(C)[C@H]3CC[C@]12C | – | – | – | – | – | 1.58 |
| CN(C)CCCCO/N=C1\CC[C@]2(O)[C@@H]3CC[C@@H]4C[C@@H](O)CC[C@]4(C)[C@H]3CC[C@]12C | – | – | > 100 | – | – | – |
| C[C@]12CC[C@H](O)C[C@H]1CC[C@@H]1[C@@H]2CC[C@]2(C)[C@@H](C=O)CC[C@]12O | 11 | 79 | – | 300 | – | 25 |
| C[C@]12CC[C@H](O)C[C@H]1CC[C@@H]1[C@@H]2CC[C@]2(C)[C@@H](CCCCCCCN)CC[C@]12O | – | 43 | – | 100 | – | 1.25 |
| CN(C)CCON(C)C[C@H]1CC[C@]2(O)[C@@H]3CC[C@@H]4C[C@@H](O)CC[C@]4(C)[C@H]3CC[C@]12C | – | – | > 100 | – | 20 | – |
| C[C@]12CC[C@H](O)C[C@H]1CC[C@@H]1[C@@H]2CC[C@]2(C)[C@@H](CCCNOCCN)CC[C@]12O | 12 | 71 | 1 | – | – | – |
| C[C@]12CC[C@H](O)C[C@H]1CC[C@@H]1[C@@H]2CC[C@]2(C)[C@@H](C3=CC(=O)OC3)CC[C@]12O [DIGITOXIGENIN] | 0.57 | 200 | – | 3 | – | – |
| CCCO/N=C/C=C/[C@H]1CC[C@]2(O)[C@@H]3CC[C@@H]4C[C@@H](O)CC[C@]4(C)[C@H]3CC[C@]12C | – | – | 10 | – | – | – |
| C[C@]12CC[C@H](O)C[C@H]1CC[C@@H]1[C@@H]2CC[C@]2(C)[C@@H](CNOCCN)CC[C@]12O.Cl.Cl | 8 | 135 | 1.58 | 100 | – | – |
| CN(C)CCO/N=C\C=C1/CC[C@]2(O)[C@@H]3CC[C@@H]4C[C@@H](O)CC[C@]4(C)[C@H]3CC[C@]12C | – | – | 12.5 | – | – | – |
| CN(C)CCCO/N=C1\CC[C@]2(O)[C@@H]3CC[C@@H]4C[C@@H](O)CC[C@]4(C)[C@H]3CC[C@]12C | – | – | > 100 | – | – | – |
| CONC/C=C/[C@H]1CC[C@]2(O)[C@@H]3CC[C@@H]4C[C@@H](O)CC[C@]4(C)[C@H]3CC[C@]12C | – | – | 40 | – | – | – |
| CN(C)CCO/N=C/C=C/C=C/[C@H]1CC[C@]2(O)[C@@H]3CC[C@@H]4C[C@@H](O)CC[C@]4(C)[C@H]3CC[C@]12C.O=C(O)C(=O)O | 20 | 145 | – | 100 | – | 6.3 |

Reference: ChEMBL document CHEMBL1133742, “17beta-O-Aminoalkyloximes of 5beta-androstane-3beta,14beta-diol with digitalis-like activity: synthesis, cardiotonic activity, structure-activity relationships, and molecular modeling of the Na(+),K(+)-ATPase receptor” (J Med Chem, 2000)
